We go through 5 molecules from ChEMBL document CHEMBL3352714, “Synthesis, in Vitro Covalent Binding Evaluation, and Metabolism of (14)C-Labeled Inhibitors of 11β-HSD1” (ACS Med Chem Lett, 2014).

The test system of data set [1] is Liver microsome. The experiment in a line: Oxidative metabolism in human liver microsomes assessed as protein covalent binding measured per mg protein at 10 uM after 1 hr in presence of NADPH.
For data set [2], the system named is Liver microsome. The experiment in a line: Oxidative metabolism in human liver microsomes assessed as protein covalent binding measured per mg protein at 10 uM after 1 hr in presence of NADPH. A general note: Liver microsomes are vesicles of endoplasmic reticulum, rich in cytochrome P450 enzymes.
Data set [3] can be described thus: Drug metabolism in human hepatocytes assessed as total turnover after 2 hrs by LC-MS/MS-radiometric analysis. In kind it is ADME, cell-based, Hepatocyte. To be noted: read-out: Drug metabolism. A digest of the protocol: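 14C-labeled compound incubated with human hepatocytes. Parent and radiolabeled metabolites were analyzed by tandem LC–MS/MS with radiometric detection and expressed as % of administered dose.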

Data set [4] can be described thus: Clearance in cynomolgus monkey at 0.5 mg/kg, iv. In kind it is ADME, organism-based, Macaca fascicularis. The arrangement: dose 0.5 mg/kg, route intravenous. To be noted: in vivo. Summed up:
(§1)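 Intravenous dose 0.5 mg/kg, formulated in 10% N,N-dimethylacetamide, 10% ethanol, 40% propylene glycol and 40% water. Values are averages of three animals per species.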

A short description of data set [5]: Oral bioavailability in rat at 2 mg/kg. The data set is classed as ADME, organism-based. To be noted: in vivo. Summed up:
(§2)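 Oral dose 2.0 mg/kg. Rat and dog received a solution in 15% HPβCD in Ora-Plus. Cynomolgus monkey received a suspension in 1% Tween 80 and 1% methylcellulose (4000 cps) in deionized water. Values are averages of three animals; iv reference dose was 0.5 mg/kg.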

Data set [6] is described as follows: Cmax in dog at 2 mg/kg, po. In kind it is ADME, organism-based, Canis lupus familiaris. More on the design: dose 2 mg/kg, route oral. To be noted: in vivo. Summed up:
as §2

The nature of data set [7]: Half life in dog at 0.5 mg/kg, iv. The arrangement: dose 0.5 mg/kg, route intravenous. To be noted: in vivo. The data set is classed as ADME, organism-based, Canis lupus familiaris. A digest of the protocol: as §1
Data set [8] in a line: Cmax in cynomolgus monkey at 2 mg/kg, po. The data set is classed as ADME, organism-based, Macaca fascicularis. The arrangement: dose 2 mg/kg, route oral. Conditions: in vivo. Summed up: as §2
Data set [9] is described as follows: Half life in rat at 0.5 mg/kg, iv. Conditions: in vivo. The arrangement: dose 0.5 mg/kg, route intravenous. The data set is classed as ADME, organism-based. A digest of the protocol:
as §1

Data set [10] can be described thus: Volume of distribution at steady state in dog at 0.5 mg/kg, iv. The data set is classed as ADME, organism-based, Canis lupus familiaris. The arrangement: dose 0.5 mg/kg, route intravenous. Conditions: in vivo, read-out: Vdss. Summed up:
as §1

Data set [11] is described as follows: Oral bioavailability in cynomolgus monkey at 2 mg/kg. In kind it is ADME, organism-based, Macaca fascicularis. To be noted: in vivo. A digest of the protocol: as §2
Data set [12] is described as follows: Volume of distribution at steady state in rat at 0.5 mg/kg, iv. Conditions: in vivo, read-out: Vdss. More on the design: dose 0.5 mg/kg, route intravenous. The data set is classed as ADME, organism-based. Summed up:
as §1

Data set [13] in a line: Oral bioavailability in dog at 2 mg/kg. In kind it is ADME, organism-based, Canis lupus familiaris. To be noted: in vivo. A digest of the protocol:
as §2

Data set [14] can be described thus: Cmax in rat at 2 mg/kg, po. The data set is classed as ADME, organism-based. The arrangement: dose 2 mg/kg, route oral. To be noted: in vivo. A digest of the protocol: as §2
Data set [15] has as its system Cynomolgus monkey. To be noted: Macaca fascicularis; at 10 mg/kg.
Data set [16] is described as follows: Volume of distribution at steady state in cynomolgus monkey at 0.5 mg/kg, iv. The data set is classed as ADME, organism-based, Macaca fascicularis. More on the design: dose 0.5 mg/kg, route intravenous. To be noted: in vivo, read-out: Vdss. Summed up:
as §1

Data set [17] is described as follows: Clearance in dog at 0.5 mg/kg, iv. The data set is classed as ADME, organism-based, Canis lupus familiaris. More on the design: dose 0.5 mg/kg, route intravenous. Conditions: in vivo. Summed up:
as §1

Data set [18] can be described thus: Clearance in rat at 0.5 mg/kg, iv. The data set is classed as ADME, organism-based. The arrangement: dose 0.5 mg/kg, route intravenous. Conditions: in vivo. A digest of the protocol:
as §1

Data set [19] can be described thus: Half life in cynomolgus monkey at 0.5 mg/kg, iv. The data set is classed as ADME, organism-based, Macaca fascicularis. More on the design: dose 0.5 mg/kg, route intravenous. Conditions: in vivo. Summed up:
as §1

As for `c1ccc2ccccc2c1`, the PB in [1] was determined as 420 pmol.

On to `C[C@@H]1CN(CC2(C(N)=O)CC2)[14CH2][14CH2]N1S(=O)(=O)c1ccc([C@](C)(O)C(F)(F)F)cc1`, for which the PB in data set [2] and in [1] was 70 pmol throughout.

Take `C[C@](O)(c1ccc(S(=O)(=O)c2ccc([14C]#N)cc2Cl)cc1)C(F)(F)F`: the PB in data set [2] and in data set [1] was 370 pmol throughout. Moreover, the metabolised at 2 h in [3] came out at 9.8%.

Consider `C[C@](O)(c1ccc(C(=O)N(C2CC2)[C@H]2CC[C@](CO[14C](N)=O)(c3ccc(F)cc3)CC2)cc1)C(F)(F)F`, for which the PB in [2] and in data set [1] was 15 pmol throughout.

As usually defined, the clearance is a measure of how efficiently the substance is removed, as volume per time. Broadly, the bioavailability is the share of a dose that reaches the circulation, judged against a reference dose that is usually intravenous. Broadly, the Cmax is the maximum level reached in the sampled fluid or tissue. By half-life is commonly meant the time needed for the level to fall by half in the phase considered. `C[C@](O)(c1ccc(C(=O)N(C2CC2)[C@H]2CC[C@](COC(N)=O)(c3ccc(F)cc3)CC2)cc1)C(F)(F)F` (mixture of isomers): the values for the clearance in [4], in data set [17] and in data set [18] were 0.483 mL/min/kg, 0.2 mL/min/kg and 0.683 mL/min/kg, respectively. The bioavailability came to 72% in [5], 38% in data set [11] and 88% in data set [13]. For the same molecule, the Cmax in data set [6] is 1840 ng/mL; in [8] it was 211 ng/mL; in [14], 1130 ng/mL. Besides, the half-life is 78 h in [7], 43 h in data set [9] and 27 h in [19]. Besides, the Vd in data set [10] came out at 1.2 L/kg; in data set [12], 2.3 L/kg; in data set [16], 1 L/kg. Besides, in [15], the inhibition result was “Dose-dependent effect”.
